According to ChEMBL document CHEMBL4513216, “Probing the Open Global Health Chemical Diversity Library for Multistage-Active Starting Points for Next-Generation Antimalarials” (ACS Infect Dis, 2020):

Test: Toxicity liver stage against HepG2, at 10uM
Type: cell-based
Design: test concentration 10 uM, cell line HepG2-A16-CD81EGFP
Settings: human, HepG2-A16-CD81EGFP cells; read-out: INHIBITION
Method in brief: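 Uninfected HepG2-A16-CD81EGFP cells, 3 × 10^3 per well, 1536-well, plated on prespotted compound at 10 μM final, parasite-free screening media added to match infected plates; puromycin 10 μM positive, DMSO 0.5% negative; run in parallel with 48 h PbLuc assay at 37 °C, 5% CO2; viability by CellTiter-Glo luminescence, normalized to controls.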

Row | Structure (SMILES) | cytotoxicity at 10 µM [%]
1 | CCCNC(=O)COc1cccc(-c2nc(C(C)C)no2)c1 | -77.9
2 | CCOC(=O)CN1CCC2(CC1)CC(=O)c1ccc3ccccc3c1O2 | 3.33
3 | COC(=O)N1CC[C@@]2(C1)[C@H](OC)CN(c1ccccc1)S2(=O)=O | 5.78
4 | COc1cccc(-c2nc(C)c(C(=O)NCCC(=O)O)s2)c1 | 8.69
5 | O=C(CCc1nc2cc(Br)cnc2[nH]1)NCCCN1CCOCC1 | -2.67
6 | CCCS(=O)(=O)c1ccc(N2CCN(Cc3ccccc3)CC2)nn1 | -5.93
7 | O=C(NCC(O)(c1cccs1)C1CC1)NC1CCCCC1 (stereo unspecified) | -2.25
8 | Cc1noc(C)c1S(=O)(=O)NCC(C)(O)c1ccc2c(c1)OCO2 (stereo unspecified) | 0.331
9 | O=C(Nc1cccnc1)C1CCN(c2cc(-n3ccnc3)ncn2)CC1 | -3.3
10 | O=C(NCCNc1cc(-n2cccc2)ncn1)c1cccs1 | -2.56
11 | CCOCC(=O)NCCC(O)c1ccoc1 (stereo unspecified) | -4.59
12 | CNC(=O)CS(=O)(=O)C1CCN(S(=O)(=O)c2cccc(C(C)=O)c2)CC1 | 5.85
13 | COCCN1C(=O)C2(CCC(C(=O)Nc3ccc(C)cc3)CC2)N=C1C (stereo unspecified) | 12.3
14 | CCNC(=O)CC1CC2(CCN(C(C)=O)CC2)c2cc(F)ccc21 (stereo unspecified) | 6.83
15 | CCN(CC)[C@H]1COC[C@@H]2CN(Cc3cnn(C)c3)C[C@@H]21 | 11.5
16 | Cc1cc(CN2C[C@@H]3COC[C@]3(COCC(=O)N(C)C)C2)no1 | 1.44
17 | Cc1ccc(CN2CCC3(CC(C(=O)NCC4CC4)=NO3)C2)cc1C (stereo unspecified) | 3.84
18 | CCn1ncc(Nc2[nH]cnc3nncc2-3)c1C | 7.29
19 | Cc1cc(-c2cncnc2)nc(C2CCCN2S(C)(=O)=O)n1 (stereo unspecified) | -6.21
20 | CNc1cc(C2CCCN2Cc2ccccc2C(=O)O)ccn1 (stereo unspecified) | -5.28
21 | Cc1ccccc1C(C#N)NC(=O)CCCOc1cccnc1 (stereo unspecified) | -0.398

Row | Structure (SMILES) | cytotoxicity at 10 µM [%]
22 | Cc1nnc(CN2CCCCC2c2nc(-c3ccccc3)no2)s1 (stereo unspecified) | -48.5
23 | CC1CCCN(C(=O)c2cn(-c3ccc(C(F)(F)F)cn3)nn2)C1 (stereo unspecified) | -51.3
24 | CN1CCN(C(=O)c2cccs2)Cc2ccccc21 | -43.9
25 | O=C(CCSc1ccccc1F)N1CCN(c2cnccn2)CC1 | -51.7
26 | Cc1nc(-c2ccc(CC(=O)N3CCN(C(=O)C(C)C)CC3)cc2)cs1 | 12.8
27 | Cc1cc(C)nc(NC2CC(=O)N(C(C)(C)C)C2)n1 (stereo unspecified) | -5.81
28 | c1ncc2c(n1)CN(Cc1cn3ccsc3n1)CC2 | 11.3
29 | c1ccc(N2CCC(NCc3cccc4cn[nH]c34)C2)cc1 (stereo unspecified) | 13.6
30 | O=C(c1ccc(-n2ccnc2)cc1)N1CCCC1 | -7.55
31 | Cc1nc(C)n(CC2CCCCN2CCCO)n1 (stereo unspecified) | 4.37
32 | CCOC(C)c1noc(CN2CCNCC2)n1 (stereo unspecified) | 1.03
33 | CN(C)c1cccc(C(=O)Nc2cn(C)c(=O)n(C)c2=O)c1 | 3.34
34 | COc1ccc(CNC(=O)NCCc2nc(C)c(C)s2)cn1 | -0.0813
35 | CC(C)N(C)S(=O)(=O)N1CCCC1C(=O)N1CCSCC1 (stereo unspecified) | -16.5
36 | Cc1ccc(CNCc2nnc3n2CCCC3C(F)(F)F)s1 (stereo unspecified) | 20.7
37 | CC(O)CN1CCC(CNCc2ccc(S(C)(=O)=O)cc2)CC1 (stereo unspecified) | -21.4
38 | CC(C)Cn1c2c(ccc1=O)CC(NC(=O)c1ccsc1)CC2 (stereo unspecified) | -109
39 | COC[C@@]12CCC[C@@H]1CN(C(=O)Cc1ccco1)C2 | -102
40 | Cc1occc1C(=O)N1CCC2(CC1)C(c1cnn(C)c1)CC(=O)N2C (stereo unspecified) | 5.66
41 | O=c1cc(Cn2cncn2)nc2n1CCCN(CC1CC1)C2 | -2.65
42 | CCCOC(=O)N1CCCC(c2nnc(CN3CCOCC3)n2C)C1 (stereo unspecified) | 2.19

Row | Structure (SMILES) | cytotoxicity at 10 µM [%]
43 | CC(Nc1nc(-c2ccccc2)nc2c1CCNCC2)c1cccnc1 (stereo unspecified) | -0.587
44 | COc1ccccc1S(=O)(=O)N1CCC2(CC1)[C@H](O)C[C@@H]2O | 9.12
45 | CC(C)(O)CCc1cccc(C(=O)NCCC2=CSC3=NCCCN23)c1 | 9.17
46 | CCC(CO)N(Cc1ccccn1)C(=O)c1ccc(CSC)o1 (stereo unspecified) | -5.06
47 | Cc1nc[nH]c1-c1c(-c2ccccc2)ncn1C1CCNC1 (stereo unspecified) | -52.4
48 | CC(C)Cc1cc(C(=O)N2CCC(C(=O)N3CCOCC3)CC2)on1 | -8.61
49 | CCCc1nnc2sc(C3CCN(CCOC)CC3)nn12 | 6.76
50 | CCc1[nH]c2c(CNC(=O)C3CCCN(C)C3)cc(C)cc2c1C (stereo unspecified) | -15.6
51 | CC(C)n1ccnc1C1CCCN(c2cc(C(=O)NC3CC3)ccn2)C1 (stereo unspecified) | -0.352
52 | C1CCC(c2nc3c(c(N4CC(N5CCOCC5)C4)n2)CCNCC3)C1 | -10.2
53 | CC(C)N1CCOC(CC(=O)N2CC(c3ccncc3)C2)C1 (stereo unspecified) | 7.44
54 | N[C@H]1CN(C(=O)c2ccccc2Oc2ccccc2)C[C@@H]1C1CC1 | -0.948
55 | O=C(CCCn1cnnn1)N1CCC(c2ccncc2)CC1 | -4.8
56 | Cc1nc[nH]c1CN1CCCC(CNC(=O)c2ccc(N)nc2)C1 (stereo unspecified) | 1.56
57 | Cc1ccccc1CCC1CCCN(Cc2c(C)[nH]c(=O)[nH]c2=O)C1 (stereo unspecified) | 5
58 | Cc1ccc(C)c(OC(C)C(=O)Nc2cccnc2)c1 (stereo unspecified) | 7.39
59 | CCN(Cc1ccoc1)Cc1nc(COC)no1 | -0.566
60 | CNc1ncc(C(=O)N2CCCC(CO)(CCCOC)C2)cn1 (stereo unspecified) | -44.4
61 | C/C=C(\C)CN(CCN1CCOCC1)Cc1ccco1 | 11.1
62 | CCOC(=O)N1CCN(C(=O)C(CC)n2cccn2)CC1 (stereo unspecified) | -0.193
63 | CCCn1ncc(CN2CCCCC2CCCOC)c1C (stereo unspecified) | -15.2

Row | Structure (SMILES) | cytotoxicity at 10 µM [%]
64 | O[C@H]1[C@H](n2cc(-c3cccnc3)nn2)c2ccccc2C12CCNCC2 | -10.5
65 | COc1ncccc1NC(=O)N(C1CC1)C(C)C(C)C (stereo unspecified) | 8.42
66 | Cc1ccc(NC2CCN(C(=O)C(C(C)C)n3cncn3)CC2)nn1 (stereo unspecified) | -3.01
67 | COc1ccccc1OCCNCc1c(C(C)C)nn(C)c1N(C)C | -12.8
68 | O=C(c1ccc(NC2CC2)nc1)N1CCCC(n2ccnc2)C1 (stereo unspecified) | -3.81
69 | COc1ccccc1OCC(=O)NS(=O)(=O)c1ccc(Cl)s1 | -4.93
70 | Cc1ccc(C(=O)NC2CCN(C(=O)Nc3ccncc3)CC2)o1 | 1.48
71 | CN(C(=O)c1cccc(Cl)c1)C1CCN(c2ccccn2)CC1 | -8.8
72 | Cc1nc(CN(C)C2CCN(Cc3ccc4c(c3)CCC4)C2)no1 (stereo unspecified) | -18.2
73 | O=C(c1cc2c(s1)CCC2)N1CCCCC1Cn1cccn1 (stereo unspecified) | -4.86
74 | Cn1ccc(C(=O)N2CCN(c3ncccn3)CC2)cc1=O | -11.6
75 | Cn1ccnc1C(=O)N1C[C@@H]2CCN(c3cnccn3)C[C@@H]2C1 | -97
76 | O=C1COC2(COCCN(c3ccccn3)C2)CN1c1cccc(F)c1 (stereo unspecified) | -103
77 | CCN1C[C@@H]2CN(C(=O)NCc3ccccc3)CCC[C@]2(C(=O)O)C1 | 3.47
78 | Cc1cnc(N2C[C@H]3CN(Cc4csc(C)n4)C(=O)[C@H]3C2)nc1 | 12
79 | CO[C@H]1CN(CC2CC2)[C@@H]2CCCO[C@H]12 | -118
80 | O=C(Nc1cccnc1)[C@H]1CN(Cc2ccco2)C[C@H]2OCC[C@@H]12 | -114
81 | CCOc1ccc(CN2CC[C@@H]3CC[C@H](C2)N3)cc1CO | 5.99
